Source: PubChem (several laboratories)
RanGTP-Impb inh = inhibitors of RanGTP-importin-beta interaction, primary screen, biochemical, FRET, CFP-Ran, YFP-importin-beta, homogeneous. Ran GTPase (GTP-bound) - importin-beta complex. cell-free CFP-Ran/YFP-importin-beta FRET ratio. inhibition, % (test concentration not listed). 300,000 compounds, 1.1% hits;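 active = more than half of the replicate wells show a fall in the fluorescence ratio signal beyond about 16%, limit read from the data, passing the limit was not always enough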
Runt-SMMHC FRET = inhibitors of RUNX1 Runt–CBFb-SMMHC binding, primary screen, biochemical, FRET, Cerulean-Runt, Venus-CBFb-SMMHC, uHTS. Runt-related transcription factor 1 (Homo sapiens) + Core-binding factor subunit beta …. Cerulean-Runt/Venus-CBFb-SMMHC FRET ratio 530/480, 1 h. inhibition, % at 20 µM. 220,000 compounds, 0.74% hits. AID 1434, 2008;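 active = mean inhibition across duplicate retests at 20 µM reaching about 50%, limit read from the data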;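 note: inhibitors lower the FRET ratio by blocking Runt binding to CBFb-SMMHC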
RBBP9 inhibitor = human RBBP9 inhibitors, primary screen, biochemical, fluorescence polarization, FP-Rh probe, HTS | Serine hydrolase RBBP9 (Homo sapiens), O75884 | recombinant RBBP9 | inhibition, % at 7.94 µM | 220,000 compounds, 0.2% hits | AID 1515, 2009;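 active = inhibition above the campaign mean of all tested compounds plus 3 SD, cut at about 14% in these data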
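Test system – recombinant human RBBP9 · Input – RBBP9 2.5 µM in dispensing solution, pre-mixing · Medium – Tris buffer pH 8.0, NaCl, Pluronic · Schedule – preincubation 30 min plus labeling 45 min at 25 °C · Measured by – fluorescence polarization · Measure – % inhibition · Controls – DMSO and no-protein wells · Replicates – one well per compound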
Runt-CBFb FRET = inhibitors of RUNX1 Runt–CBFb binding, primary screen, biochemical, FRET, Cerulean-Runt, Venus-CBFb, uHTS; Cerulean-Runt/Venus-CBFb FRET ratio 530/480, 1 h; inhibition, % at 20 µM; 220,000 compounds, 0.46% hits;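 active = inhibition over about 50% at 20 µM in the single-dose screen, limit read from the data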
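System: Cerulean-labeled Runt domain protein | Quantity: 100 nM of each labeled protein | Schedule: 1 h compound exposure, room temperature | Detection: Fluorescence energy transfer, 422 nm excitation, 530/480 nm emission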
PfM18AAP inh = PfM18AAP inhibitors, malaria aminopeptidase, primary screen, biochemical, QFRET, recombinant enzyme; inhibition, % at 7.35 µM; H-Glu-NHMec fluorogenic cleavage; M18 aspartyl aminopeptidase (Plasmodium falciparum 3D7); 290,000 compounds, 1.2% hits;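 active = inhibition above the campaign mean inhibition over all tested compounds plus 3 SD, cut at about 28% in these data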
Hck Nef HTS = inhibitors of Nef-activated human Hck kinase, primary screen, biochemical, Z-Lyte FRET, 384-well, Hck-YEEI | inhibition, % at 20 µM | Recombinant Hck-YEEI plus Nef, Z-Lyte FRET kinase assay | Tyrosine-protein kinase HCK (Homo sapiens), P08631 | 220,000 compounds, 0.68% hits;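 active = Hck-Nef kinase inhibition above about 50%, limit read from the data; inactive = inhibition below that limit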
Target sequence (P08631 whole entry, looked up): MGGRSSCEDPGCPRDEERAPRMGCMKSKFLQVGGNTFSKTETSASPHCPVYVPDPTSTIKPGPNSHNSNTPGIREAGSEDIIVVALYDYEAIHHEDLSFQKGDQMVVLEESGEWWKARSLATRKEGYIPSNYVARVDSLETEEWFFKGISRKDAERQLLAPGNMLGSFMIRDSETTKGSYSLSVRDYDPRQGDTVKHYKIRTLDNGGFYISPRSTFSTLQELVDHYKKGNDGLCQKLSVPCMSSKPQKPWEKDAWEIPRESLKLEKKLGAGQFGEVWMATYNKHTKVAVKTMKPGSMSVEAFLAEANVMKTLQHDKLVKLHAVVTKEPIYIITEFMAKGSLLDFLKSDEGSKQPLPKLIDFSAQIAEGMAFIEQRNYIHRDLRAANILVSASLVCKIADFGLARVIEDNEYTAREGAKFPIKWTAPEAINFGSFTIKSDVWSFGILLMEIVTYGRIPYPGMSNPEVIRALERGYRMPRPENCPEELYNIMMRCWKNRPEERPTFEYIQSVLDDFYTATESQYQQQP
Numbers stand for hits. A selection: hits, their analogues and other compounds. The true share with any hit is near 2.9%.

O=c1[nH]c(SCc2ccccc2F)nc2ccccc12 was read as RanGTP-Impb inh inactive, Runt-SMMHC FRET inactive, RBBP9 inhibitor inactive, Runt-CBFb FRET inactive, PfM18AAP inh inactive and Hck Nef HTS inactive.
For Cc1ccc(OCc2nnc(SCC(=O)N3C(C)CCCC3C)o2)cc1 (stereo unspecified) the results were RanGTP-Impb inh inactive and PfM18AAP inh inactive.
`COc1ccc(C(=O)COC(=O)Cn2cnc3ccccc3c2=O)c(OC)c1` gave RanGTP-Impb inh inactive.
Screening COc1cccc2c1nc(C)c1cc(C)oc12 returned RanGTP-Impb inh 33, Runt-SMMHC FRET inactive, RBBP9 inhibitor inactive, Runt-CBFb FRET inactive, PfM18AAP inh inactive and Hck Nef HTS inactive.
O=C(N/N=C/c1ccc2c(c1)OCO2)c1ccccn1 was read as RanGTP-Impb inh inactive, Runt-SMMHC FRET inactive, RBBP9 inhibitor inactive, Runt-CBFb FRET inactive, PfM18AAP inh inactive and Hck Nef HTS inactive.
`CN1c2ccc(Cl)cc2C(=O)NC1C1CC=CCC1` (stereo unspecified) gave RanGTP-Impb inh 29.6, Runt-SMMHC FRET 94.8, RBBP9 inhibitor inactive, Runt-CBFb FRET inactive, PfM18AAP inh inactive and Hck Nef HTS inactive.
For O=C(CNc1ccccc1)c1ccc([N+](=O)[O-])cc1 the results were RanGTP-Impb inh inactive, Runt-SMMHC FRET inactive, RBBP9 inhibitor inactive, Runt-CBFb FRET inactive, PfM18AAP inh inactive and Hck Nef HTS inactive.
CCN(CC)CCNC(=O)/C(=C/c1cn(C)c2ccccc12)NC(=O)c1ccc(OC)c(OC)c1 was read as RanGTP-Impb inh inactive, Runt-SMMHC FRET inactive, RBBP9 inhibitor inactive, Runt-CBFb FRET inactive, PfM18AAP inh inactive and Hck Nef HTS inactive.
`Cn1c(NN)nc2sc3c(c2c1=O)CC(C)(C)OC3` gave RanGTP-Impb inh inactive, Runt-SMMHC FRET inactive, RBBP9 inhibitor inactive, Runt-CBFb FRET inactive, PfM18AAP inh inactive and Hck Nef HTS inactive.
Cc1cc(/C=N/NC(=O)Cn2c3ccccc3c(=O)c3ccccc32)c(C)n1-c1ccccc1 was read as RanGTP-Impb inh 93.9, Runt-SMMHC FRET inactive, RBBP9 inhibitor inactive, PfM18AAP inh inactive and Hck Nef HTS inactive.
Screening COCCn1c(SCc2ccc(OC)c(F)c2)nnc1-c1ccncc1 returned RanGTP-Impb inh inactive and PfM18AAP inh inactive.
`N#CC1=C(N)Oc2cc(N)ccc2C1c1ccsc1` (stereo unspecified) gave RanGTP-Impb inh 33.2, Runt-SMMHC FRET inactive, RBBP9 inhibitor inactive, Runt-CBFb FRET inactive, PfM18AAP inh inactive and Hck Nef HTS inactive.
`Cc1cccc(NS(=O)(=O)c2ccc3c(c2)oc(=O)n3C)c1C` gave RanGTP-Impb inh inactive and PfM18AAP inh inactive.
`C=CCn1cc(/C=N/NC(=O)COc2cccc3cccnc23)c2ccccc21` gave RanGTP-Impb inh inactive, Runt-SMMHC FRET inactive, RBBP9 inhibitor inactive, Runt-CBFb FRET inactive, PfM18AAP inh inactive and Hck Nef HTS 71.
For Nc1nc2nc(-c3ccc(F)cc3)cc(C(F)(F)F)n2n1 the results were RanGTP-Impb inh inactive, Runt-SMMHC FRET inactive, RBBP9 inhibitor inactive, Runt-CBFb FRET inactive, PfM18AAP inh inactive and Hck Nef HTS inactive.
For Cc1ccc(-n2c(N)c(S(=O)(=O)c3ccccc3)c3nc4ccccc4nc32)cc1 the results were RanGTP-Impb inh inactive, Runt-SMMHC FRET inactive, RBBP9 inhibitor inactive, PfM18AAP inh inactive and Hck Nef HTS inactive.
Screening CCN(CC)CCNc1c2c(c(C#N)c3nc4ccccc4n13)CCCC2 returned RanGTP-Impb inh inconclusive, Runt-SMMHC FRET 61, RBBP9 inhibitor inactive, Runt-CBFb FRET inactive, PfM18AAP inh inactive and Hck Nef HTS inactive.
CC(=O)N1CC=CC1(C)C(=O)O (stereo unspecified) was read as RanGTP-Impb inh inactive, Runt-SMMHC FRET inactive, RBBP9 inhibitor inactive, Runt-CBFb FRET inactive, PfM18AAP inh inactive and Hck Nef HTS inactive.
`CCOC(=O)C1CCN(C(=O)C2CCCN2S(=O)(=O)c2ccc(Cl)cc2)CC1` (stereo unspecified) gave RanGTP-Impb inh inactive and PfM18AAP inh inactive.
For COc1cccc(NC(=O)CCC(=O)Nc2ccc3nc(N4CCOCC4)cc(C)c3c2)c1 the results were RanGTP-Impb inh inactive and PfM18AAP inh inactive.
For Cc1ccccc1CNS(=O)(=O)c1c(C(=O)N2CCCC2)c(C)n(C)c1C the results were RanGTP-Impb inh inactive and PfM18AAP inh inactive.
`N#C/C(=C\c1ccc(-c2ccc(C(=O)O)cc2)o1)C(=O)NCC1CCCO1` (stereo unspecified) gave RanGTP-Impb inh 30, Runt-SMMHC FRET inactive, RBBP9 inhibitor inactive, Runt-CBFb FRET inactive, PfM18AAP inh inactive and Hck Nef HTS inactive.
S=C(NCc1ccc(Cl)cc1)Nc1ccc(Cl)cc1Cl was read as RanGTP-Impb inh inactive, Runt-SMMHC FRET inactive, RBBP9 inhibitor inactive, Runt-CBFb FRET inactive, PfM18AAP inh inactive and Hck Nef HTS inactive.
For Cc1ccccc1S(=O)(=O)c1cc(C#N)c(=O)[nH]c1N the results were RanGTP-Impb inh inactive, Runt-SMMHC FRET 134.2, RBBP9 inhibitor inactive, Runt-CBFb FRET 87.0, PfM18AAP inh inactive and Hck Nef HTS inactive.
Screening N#CC1=C(N)SC(N)=C(C#N)C1CCC1CCCCC1 returned RanGTP-Impb inh 51, Runt-SMMHC FRET inactive, RBBP9 inhibitor inactive, Runt-CBFb FRET inactive, PfM18AAP inh 32 and Hck Nef HTS inactive.
Screening O=c1oc2ccccc2cc1-c1nc2c(s1)CCCC2 returned RanGTP-Impb inh 83, Runt-SMMHC FRET inactive, RBBP9 inhibitor inactive, Runt-CBFb FRET 52, PfM18AAP inh inactive and Hck Nef HTS inactive.
Screening O=c1oc2ccc(NS(=O)(=O)c3cccc4cccnc34)cc2s1 returned RanGTP-Impb inh inactive and PfM18AAP inh 31.4.
`COC(=O)CSc1nc(N)c2c3c(sc2n1)CCCC3` gave RanGTP-Impb inh inactive, Runt-SMMHC FRET inactive, RBBP9 inhibitor inactive, Runt-CBFb FRET inactive, PfM18AAP inh 28 and Hck Nef HTS inactive.
CC(C)(C)c1cc(CCC(=O)NNC(=S)NC(=O)c2ccccc2)cc(C(C)(C)C)c1O was read as RanGTP-Impb inh inconclusive, Runt-SMMHC FRET inactive, RBBP9 inhibitor inactive, Runt-CBFb FRET inactive, PfM18AAP inh 29 and Hck Nef HTS inactive.
Screening Cc1ccc(-n2c3nc(=O)n(C)c(=O)c-3cc3ccccc32)cc1 returned RanGTP-Impb inh 86, Runt-SMMHC FRET 81, RBBP9 inhibitor inactive, Runt-CBFb FRET inactive, PfM18AAP inh inactive and Hck Nef HTS inactive.
